ChEMBL document CHEMBL1131170 (J Med Chem, 1998)
pIC50: −log10 of the molar value. Calls of active or inactive are those of the source. The calls are words filed in the database; no cut-off is given here.

Experiments:
[1] = molecular target: T1, Protein farnesyltransferase (Homo sapiens, UniProt P49354+P49356); assay: Inhibitory activity against human Farnesyltransferase; format: protein-complex assay
Outline: (§1)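 Compounds in 100% DMSO diluted 20-fold, giving 5% DMSO final. Farnesyl transfer measured; IC50 determined.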

[2] = molecular target: T1, Protein farnesyltransferase; assay: inhibitory activity against human Farnesyltransferase; format: protein-complex assay; outline: as §1
[3] = molecular target: T1, Protein farnesyltransferase; assay: Inhibition of human Farnesyltransferase at 100 uM; format: protein-complex assay
[4] = molecular target: T1, Protein farnesyltransferase; assay: (§2) Inhibition of human Farnesyltransferase; format: protein-complex assay; outline: as §1
[5] = molecular target: T1, Protein farnesyltransferase; assay: as §2; format: protein-complex assay; outline: as §1; remark: listed apart in the source
[6] = molecular target: T1, Protein farnesyltransferase; assay: Inhibition of human Farnesyltransferase using Ras-CVLS; format: protein-complex assay
[7] = inhibition of human Geranylgeranyl transferase using Ras-CVIM
[8] = molecular target: T1, Protein farnesyltransferase; assay: as §2; format: protein-complex assay; outline: as §1; remark: listed apart in the source
[9] = molecular target: T1, Protein farnesyltransferase; assay: as §2; format: protein-complex assay; outline: as §1; remark: listed apart in the source
[10] = molecular target: T1, Protein farnesyltransferase; assay: as §2; format: protein-complex assay; outline: as §1; remark: listed apart in the source
HepG2 [11] = assay: Inhibition of cholesterol biosynthesis in HepG2 cells at 81 uM; format: functional; conditions: Homo sapiens
Outline: (§3)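 HepG2 cells seeded at 2 × 10^5/well on day 0, fed delipidated-serum medium on day 3 and again on day 5, when compounds in DMSO were added for 4 h. Labeled with [14C]acetate (3 µCi/mL) for 2 h, then saponified, acidified, petroleum ether extracted twice, TLC on silica (petroleum ether–ethyl ether–acetic acid 75:25:1), phosphor imaging; incorporation into cholesterol.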

[12] = molecular target: T1, Protein farnesyltransferase; assay: as §2; format: protein-complex assay; conditions: concentration not given here; outline: as §1
HepG2 [13] = assay: Inhibition of cholesterol biosynthesis in HepG2 cells at 16 uM; format: functional; conditions: Homo sapiens; outline: as §3
[14] = molecular target: T1, Protein farnesyltransferase; assay: as §2; format: protein-complex assay; conditions: concentration not given here; outline: as §1; remark: listed apart in the source
[15] = Inhibition of human Geranylgeranyl transferase using Ras-CAIL
[16] = molecular target: T1, Protein farnesyltransferase; assay: as §2; format: protein-complex assay; outline: as §1; remark: listed apart in the source
HepG2 [17] = assay: Inhibition of cholesterol biosynthesis in HepG2 cells at 32 uM; format: functional; conditions: Homo sapiens; outline: as §3
[18] = molecular target: T1, Protein farnesyltransferase; assay: as §2; format: protein-complex assay; outline: as §1; remark: listed apart in the source
HepG2 [19] = assay: Inhibition of cholesterol biosynthesis in HepG2 cells at 42 uM; format: functional; conditions: Homo sapiens; outline: as §3
HepG2 [20] = assay: Inhibition of cholesterol biosynthesis in HepG2 cells at 21 uM; format: functional; conditions: Homo sapiens; outline: as §3
HepG2 [21] = assay: Inhibition of cholesterol biosynthesis in HepG2 cells at 106 uM; format: functional; conditions: Homo sapiens; outline: as §3
HepG2 [22] = assay: Inhibition of cholesterol biosynthesis in HepG2 cells at 2.5 uM; format: functional; conditions: Homo sapiens
Outline: (§4)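 HepG2 cells seeded on day 0; fresh medium with delipidated serum on day 3 and again on day 5, when compounds (DMSO stocks) were added for 4 h. Extracts were separated by silica TLC (petroleum ether–ethyl ether–acetic acid 75:25:1) and quantified by phosphor imaging as cholesterol incorporation.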

HepG2 [23] = assay: Inhibition of cholesterol biosynthesis in HepG2 cells at 25 uM; format: functional; conditions: Homo sapiens; outline: as §4
[24] = molecular target: T1, Protein farnesyltransferase; assay: Inhibition of human Farnesyltransferase, inactive at 100 uM; format: protein-complex assay

| Compound | pIC50 [1] | pIC50 [2] | further results |
| --- | --- | --- | --- |
| CC(C)CCCC(C)C1CCC2C3C(CC[C@]12C)[C@@](C)(C[C@@H](CC(=O)O)C(=O)O)C(=O)C[C@@H]3C (stereo not given in full) | 7.40 | – | – |
| CC(CCC(=O)O)C1CCC2C3C(CC[C@]12C)[C@@](C)(CCC(=O)O)C(=O)C[C@@H]3C (stereo not given in full) | 4.51 | – | – |
| CCOC(=O)C[C@H](C[C@@]1(C)C(=O)C[C@H](CC)C2C3CCC(C(C)CCCC(C)C)[C@@]3(C)CCC21)C(=O)O (stereo not given in full) | 4.40 | – | – |
| COC(=O)CC[C@@]1(C)C(=O)C[C@H](C)C2C3CCC(C(C)CCCC(C)C)[C@@]3(C)CCC21 (stereo not given in full) | – | < 4.00 | – |
| C[C@@H]1CC2C3CCC4=CC(=O)C=C[C@]4(C)C3C(=O)C[C@]2(C)[C@]12OCOC21COCO1 (stereo not given in full) | – | < 4.00 | – |
| CC(=O)C1CCC2C3CCC(=O)[C@](C)(CCC(=O)O)C3C(=O)C[C@]12C (stereo not given in full) | < 4.00 | – | – |
| CC(C)(CC(=O)O)CC(=O)OCC(=O)[C@@]1(O)CCC2C3CCC4=CC(=O)C=C[C@]4(C)[C@@]3(F)[C@@H](O)C[C@@]21C (stereo not given in full) | – | – | inhibition [3]: 63% |
| CC[C@H]1CC2=CC(=O)CC[C@]2(C)C2CC[C@]3(C)C(C(C)CCCC(C)C)CCC3C21 (stereo not given in full) | – | < 4.00 | – |
| CC(C)CCCC(C)C1CCC2C3CCC(=O)[C@](C)(CCC(=O)O)C3CC[C@]12C (stereo not given in full) | 4.40 | – | – |
| C[C@]1(C(=O)O)C(=O)CCC2C1C(=O)C[C@@]1(C)C2CC[C@@]12OCOC21COCO1 (stereo not given in full) | < 4.00 | – | – |
| C[C@H](CCC(O)C(C)(C)O)[C@H]1CC[C@@]2(C)C3=C(CC[C@]12C)[C@@]1(C)C[C@@H](OC(=O)CC(C)(O)CC(=O)O)C(=O)C(C)(C)[C@@H]1CC3 (stereo not given in full) [CLAVARIC ACID] | – | – | FPTase activity (fM ug-1 min-1) [4]: 3340; FPTase activity (fM ug-1 min-1) [5]: 2390; pIC50 [6]: 6.46; pIC50 [7]: < 4.30; FPTase activity (fM ug-1 min-1) [8]: 3330; FPTase activity (fM ug-1 min-1) [9]: 7340; inhibition ([9]; concentration not given here): 70%; FPTase activity (fM ug-1 min-1) [10]: 694; inhibition at 81 µM (HepG2 [11]): 69%; inhibition [12]: 81%; inhibition at 16 µM (HepG2 [13]): 0%; inhibition [14]: 84%; pIC50 [15]: 4.68; FPTase activity (fM ug-1 min-1) [16]: 592; inhibition at 32 µM (HepG2 [17]): 0% |
| CC(C)CCCC(C)C1CCC2C3CCC(=O)[C@](C)(C[C@@H](CC(=O)O)C(=O)O)C3CC[C@]12C (stereo not given in full) | – | – | pIC50 [18]: 6.72 |
| C[C@]12CCC(=O)C=C1CC[C@@H]1[C@@H]2[C@@H](O)C[C@@]2(C)[C@H]1CC[C@]2(O)C(=O)COC(=O)CCC(=O)O | – | – | inhibition [3]: 46% |
| C[C@]12C=C(C3OCCO3)C(=O)C=C1CCC1C2C(=O)C[C@@]2(C)C1CC[C@@]21OCOC12COCO2 (stereo not given in full) | – | 4.42 | – |
| CC(C)CCCC(C)C1CCC2C3CC[C@@H](C(=O)O)[C@](C)(CCC(=O)O)C3CC[C@]12C (stereo not given in full) | 4.68 | – | – |
| CC(=O)OCC(=O)[C@@]1(O)CCC2C3CCC4=CC(=O)CC[C@]4(C)C3[C@@H](O)C[C@@]21C (stereo not given in full) | – | – | inhibition [3]: 6% |
| C[C@H](CCC(O)C(C)(C)O)[C@H]1CC[C@@]2(C)C3=C(CC[C@]12C)[C@@]1(C)C[C@@H](O)C(=O)C(C)(C)[C@@H]1CC3 (stereo not given in full) [CLAVARINONE] | – | 4.82 | pIC50 [6]: 5.10; inhibition at 42 µM (HepG2 [19]): 74%; pIC50 [7]: < 4.30; inhibition at 21 µM (HepG2 [20]): 59%; inhibition at 106 µM (HepG2 [21]): 97%; pIC50 [15]: 4.46 |

| Compound | pIC50 [1] | pIC50 [2] | further results |
| --- | --- | --- | --- |
| CC(=O)OCC(=O)[C@@]1(O)CCC2C3CCC4=CC(=O)CC[C@]4(C)C3CC[C@@]21C (stereo not given in full) | – | – | inhibition [3]: 6% |
| CC(=O)OCC(=O)[C@@]1(O)C(C)CC2C3CCC4=CC(=O)C=C[C@]4(C)C3=CC[C@@]21C (stereo not given in full) | – | 4.40 | – |
| CC[C@H]1CC(=O)[C@](C)(C[C@@H](CC(=O)O)C(=O)O)C2CC[C@]3(C)C(C(C)CCCC(C)C)CCC3C21 (stereo not given in full) | 5.52 | – | – |
| C[C@H]1CC2C3CCC4=CC(=O)C=C[C@]4(C)C3C(=O)C[C@]2(C)[C@]12OCOC21COCO1 (stereo not given in full) | – | 4.02 | – |
| CCOC(=O)C[C@H](C[C@@]1(C)C(=O)CCC2C3CCC(C(C)CCCC(C)C)[C@@]3(C)CCC21)C(=O)O (stereo not given in full) | < 4.00 | – | – |
| C[C@]12CC(=O)C3C(CCC4=CC(=O)CC[C@@]43C)C1CCC2C(=O)CO (stereo not given in full) | – | < 4.00 | – |
| CC(CCC(=O)O)C1CC[C@H]2[C@@H]3CCC4CC(=O)CC[C@]4(C)[C@H]3CC(=O)[C@]12C (stereo not given in full) | – | – | inhibition [3]: 33% |
| CC[C@H]1CC(=O)[C@](C)(CCC(=O)O)C2CC[C@]3(C)C(C(C)CCCC(C)C)CCC3C21 (stereo not given in full) | 4.22 | – | – |
| C[C@]12C=C(C=O)C(=O)C=C1CCC1C2C(=O)C[C@@]2(C)C1CC[C@@]21OCOC12COCO2 (stereo not given in full) | – | 5.92 | – |
| CC(C)=CCCC(C)C1CC[C@@]2(C)C3=C(CC[C@]12C)[C@@]1(C)CCC(=O)C(C)(C)C1CC3 (stereo not given in full) | – | 4.92 | – |
| CC(CCCC(C)(C)O)[C@H]1CC[C@H]2C3CC=C4C[C@@H](O)CC[C@]4(C)[C@H]3CC[C@]12C (stereo not given in full) | – | – | inhibition at 2.5 µM (HepG2 [22]): 87%; inhibition at 25 µM (HepG2 [23]): 90% |
| CC(C)CCCC(C)C1CCC2C3CC=C4C(C)(C)C(=O)CC[C@]4(C)C3CC[C@]12C (stereo not given in full) | – | – | inhibition [24]: inactive |
| COC(=O)CC[C@@]1(C)C(=O)CCC2C1C(=O)C[C@@]1(C)C2CC[C@@]12OCOC21COCO1 (stereo not given in full) | 4.59 | – | – |
| C[C@]1(CCC(=O)O)C(=O)CCC2C1C(=O)C[C@@]1(C)C2CC[C@@]12OCOC21COCO1 (stereo not given in full) | 4.54 | – | – |
| CC(C)CCCC(C)C1CCC2C3C(CC[C@]12C)[C@@](C)(CCC(=O)O)C(=O)C[C@@H]3C (stereo not given in full) | 6.05 | – | – |
| CC(C)CCCC(C)C1CCC2C3CCC(=O)C(CCC(=O)O)C3CC[C@]12C (stereo not given in full) | 5.92 | – | – |
| C[C@]12C=CC(=O)C=C1CC[C@@H]1[C@@H]2[C@@H](O)C[C@@]2(C)[C@H]1CC[C@]2(O)C(=O)COC(=O)CCC(=O)O | – | – | inhibition [3]: 36% |

Continued, in another order:

| pIC50 [1] | pIC50 [2] | Compound | further results |
| --- | --- | --- | --- |
| 4.40 | – | CC(C)C(=O)OCC(=O)C1CCC2C3CCC(=O)[C@](C)(CCC(=O)O)C3C(=O)C[C@]12C (stereo not given in full) | – |
| – | < 4.00 | CC(C)CCCC(C)C1CCC2C3CCC4=CC(=O)[C@H](CC(=O)O)C[C@]4(C)C3CC[C@]12C (stereo not given in full) | – |
| – | 4.82 | CC(C)C(=O)OCC(=O)[C@@]1(O)CCC2C3CCC4=CC(=O)CC[C@]4(C)C3C(=O)C[C@@]21C (stereo not given in full) | – |
| – | < 4.00 | CCC(CC)C(=O)OCC(=O)[C@@]1(O)CCC2C3CCC4=CC(=O)CC[C@]4(C)C3[C@@H](O)C[C@@]21C (stereo not given in full) | – |
| – | 4.30 | C[C@]12CCC(=O)C=C1CCC1C2C(=O)C[C@@]2(C)C1CC[C@]2(O)C(=O)COC(=O)CC(CC(=O)O)C(=O)O (stereo not given in full) | – |
| – | < 4.00 | CCOC(=O)C[C@@H]1C[C@@]2(C)C(=CC1=O)CCC1C3CCC(C(C)CCCC(C)C)[C@@]3(C)CCC12 (stereo not given in full) | – |
| – | 4.92 | CC(=O)OCC(=O)[C@@]1(O)CC[C@H]2[C@@H]3CCC4=CC(=O)CC[C@]4(C)[C@H]3C(=O)C[C@@]21C [CORTISONE ACETATE] | – |
| – | 4.25 | CCC(CC)C(=O)OCC(=O)[C@@]1(O)CCC2C3CCC4=CC(=O)CC[C@]4(C)C3C(=O)C[C@@]21C (stereo not given in full) | – |
| – | 4.62 | C[C@]12CCC(=O)C=C1CCC1C2C(=O)C[C@@]2(C)C1CCC2(O)C(=O)COC(=O)CCC(=O)O (stereo not given in full) | – |
| – | 4.32 | CC(C)(CC(=O)O)CC(=O)OCC(=O)[C@@]1(O)CCC2C3CCC4=CC(=O)CC[C@]4(C)[C@@]3(F)[C@@H](O)C[C@@]21C (stereo not given in full) | – |
